Compounds with a hit are over-represented: about 2.8% of the library has one in this group of screens.
NPY2 pot ag: human NPY-Y2 potentiation or agonism, primary screen; P49146; AID 1359; cells expressing NPY-Y2, potentiator/agonist read-out; activation, % at 3.6 µM; 220,000 compounds, 0.45% hits; in the data active = activation above about 27%;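 note: cells stimulated with NPY near EC25 plus isoproterenol at EC100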
Target sequence (P49146 whole entry, looked up): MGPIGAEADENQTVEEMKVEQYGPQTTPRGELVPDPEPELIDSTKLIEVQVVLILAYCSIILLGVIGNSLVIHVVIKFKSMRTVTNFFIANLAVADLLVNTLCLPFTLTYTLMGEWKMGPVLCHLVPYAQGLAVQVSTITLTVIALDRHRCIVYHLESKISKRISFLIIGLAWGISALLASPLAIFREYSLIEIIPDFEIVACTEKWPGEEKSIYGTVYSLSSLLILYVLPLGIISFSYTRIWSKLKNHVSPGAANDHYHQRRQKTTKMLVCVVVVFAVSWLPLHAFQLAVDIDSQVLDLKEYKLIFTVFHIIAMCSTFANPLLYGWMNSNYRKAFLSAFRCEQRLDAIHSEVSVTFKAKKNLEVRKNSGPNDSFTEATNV
NPY-Y1 PAM-ag: potentiators or agonists of human neuropeptide Y receptor Y1; P25929; NPY-Y1 expressing cells, potentiator/agonist activation; activation, % at 3.6 µM; 220,000 compounds, 0.37% hits; in the data active = activation above about 33%, passing the limit was not always enough;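 note: cells stimulated with NPY at EC10 then isoproterenol at EC100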
PGE2 EP2 inh: blocks the human prostaglandin E2 receptor EP2. P43116. C6 glioma cells expressing human EP2, cAMP TR-FRET; cells stimulated with saturating PGE2. inhibition, % at 25 µM. 260,000 compounds, 0.52% hits. AID 1422;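 active = percent inhibition above 40 after rounding to a whole number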;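 note: rat C6 glioma host cells with rolipram phosphodiesterase inhibitor present; the protocol text gives 20 µM as final concentration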
EP2 mod: modulators of human EP2 prostaglandin E2 receptor; EP2-expressing cells, cAMP HTRF FRET, PGE2 co-stimulation; induction, % at 25 µM; 260,000 compounds, 0.83% hits; AID 940;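 active = compounds whose cAMP rise, as percent of the full-agonist control response, exceeds 60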;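 note: rat C6 glioma line stably carrying human EP2 under a CMV promoter; the protocol text gives 20 µM as final concentration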
NPY-Y1 antag: antagonists of human neuropeptide Y receptor Y1. HEK293-CNG Y1 cells, membrane potential fluorescence; NPY at EC95, then isoproterenol. inhibition, % at 3.6 µM. 200,000 compounds, 1% hits;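 active = inhibition above the campaign mean inhibition of all tested compounds plus 3 SD, cut at about 20% in these data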
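Assay system: HEK293 Y1/CNG channel cell line; Doses: single compound dose of 3.6 µM, 0.4% DMSO; Timing: dye 3 h, compound 60 min room temperature, stimulation 45 min; Technique: Membrane-potential fluorescent dye readout; Measure: % inhibition of NPY effect.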
NPY Y2 blocker: antagonists of human neuropeptide Y receptor Y2; NPY-Y2 expressing cells, antagonist mode; inhibition, % at 2.7 µM; 140,000 compounds, 0.99% hits; in the data active = inhibition above about 17%
EP2 cAMP induct: human EP2 receptor cAMP induction, negative in counter-screens; shares compounds with EP2 mod; C6 glioma EP2 cells, cAMP HTRF induction; plus low (about EC15) PGE2 agonist; calls only at 20 µM (by protocol); 1,300 compounds, 47% hits; AID 1080;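 active = cAMP induction above 50% in the main assay while under 30% in all four parallel counter assays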;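 note: rat C6 glioma cells stably expressing human EP2 receptor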
A number is an active result; - = inactive; . = no result shown; + = active, no number; ! = not active in a repeat.

SMILES	NPY2 pot ag	NPY-Y1 PAM-ag	PGE2 EP2 inh	EP2 mod	NPY-Y1 antag	NPY Y2 blocker	EP2 cAMP induct
O=C(O)c1cc(C(=O)O)cc(N2C(=O)c3ccccc3C2=O)c1	.	.	-	87	.	.	+
Cc1ccccc1NC(=S)NC(NC(=O)COc1ccccc1)C(Cl)(Cl)Cl (configuration not stated)	-	-	-	-	-	-	.
C=CCn1c(CCc2cc(C(C)(C)C)c(O)c(C(C)(C)C)c2)n[nH]c1=S	-	-	-	-	-	.	-
Cc1ccc(S(=O)(=O)c2c(C)cc(C)nc2N2CCCCC2)cc1	-	-	-	70	-	.	+
c1ccc(-c2csc3ncnc(N4CCc5ccccc5C4)c23)cc1	-	-	-	71.8	-	-	+
CCc1cc2cc(C)cc(C)c2nc1SCC(=O)N1CCCC1	-	-	-	81.8	-	-	-
Cc1nnc(SCC(=O)NC2CCCCC2)n1C1CCCCC1	-	-	-	-	-	-	-
O=c1cc(N2CCCCC2)c(-c2ccccc2)nn1Cc1c(Cl)cccc1Cl	-	-	-	80	-	-	+
O=C(Cc1ccccc1F)N1CCC[C@@H]1Cn1nnc2ccccc21	.	.	-	-	.	.	.
CCC(c1nnnn1C(C)(C)CC)N(Cc1cc2cc(C)cc(C)c2[nH]c1=O)C1CCCCC1 (configuration not stated)	.	.	-	-	.	.	.
Cc1ccc(/C=N/N(Cc2ccccc2)c2ccccc2)o1	-	-	-	69.1	-	.	+
Cc1cc(C)nc(NC(=O)c2cc(Br)ccc2Cl)n1	-	-	-	-	-	.	.
NC(=O)CC(NC(=O)c1ccccc1)c1ccc(NCc2ccc(F)cc2)c([N+](=O)[O-])c1 (configuration not stated)	.	.	-	-	.	.	.
Cn1c(=O)[nH]c(=O)c2c1nc(CN1CCN(c3cccc(Cl)c3)CC1)n2Cc1ccccc1Cl	-	-	-	69	-	-	-
COc1ccccc1NC(=O)N(Cc1ccccc1)C1=NCC(C)S1 (configuration not stated)	-	-	-	-	-	-	.
Cc1ccc(Oc2nc(-c3ccccc3)ncc2S(C)(=O)=O)cc1	-	-	-	75	-	-	-
O=S(=O)(c1ccccc1)N(Cc1nc(-c2ccccc2)no1)C1CCCCC1	-	-	-	82.5	-	-	+
Cc1noc(C)c1CSc1ncnc2sc3c(c12)CCC3	-	-	-	68	-	-	-
COc1ccc(C)cc1NC(=O)C1CC(=O)OC12CCCCC2 (configuration not stated)	-	-	-	65.4	-	-	-
COc1ccc(CCNC(=S)NC(=O)c2ccco2)cc1OC	.	.	-	-	.	.	.
CC(C)N(C(=O)CSc1nnc2n(Cc3ccccc3)c3ccccc3n12)C(C)C	.	.	-	-	.	.	.
CCOC(=O)C1CCN(c2c(C(=O)c3ccccc3)cnc3ccc(Cl)cc23)CC1	-	-	-	81	-	.	+
CCC1COC(c2cccn2Cc2ccc(Cl)cc2)=N1 (configuration not stated)	-	-	-	65	-	.	-
CCC(CC)c1nnc(NC(=O)Oc2ccccc2)s1	-	-	-	-	-	-	.
C/C=C(\C)c1nnc(NC(=O)OCC)s1	-	-	-	90.0	-	-	-
SMILES	NPY2 pot ag	NPY-Y1 PAM-ag	PGE2 EP2 inh	EP2 mod	NPY-Y1 antag	NPY Y2 blocker	EP2 cAMP induct
CCCCn1c(-c2csc3c2CCCC3)n[nH]c1=S	-	-	-	-	-	-	-
CC[C@H](C)C(=O)O[C@H]1C[C@@H](C)C=C2C=C[C@H](C)[C@H](CC[C@@H]3C[C@@H](O)CC(=O)O3)[C@H]21	-	-	-	-	-	-	-
CCC(C)(C)NC(=O)C(c1ccccc1F)N(Cc1ccco1)C(=O)c1csnn1 (configuration not stated)	-	-	-	-	-	-	.
CC1CCc2cc(F)cc3c(O)c(C(=O)NCc4ccco4)c(=O)n1c23 (configuration not stated)	-	-	.	69.1	-	-	-
COC1(C)CC2C(CC1OC(=O)c1cc([N+](=O)[O-])cc([N+](=O)[O-])c1)C2(C)C (configuration not stated)	-	-	-	72	-	-	+
COc1ccc(-c2nc3c(c(=O)[nH]c(=O)n3Cc3ccccc3)n2Cc2ccccc2)cc1	-	-	-	74.3	-	-	+
CCc1ccc2[nH]c(=O)c(CN(Cc3nnnn3C3CCCC3)C3CCCCC3)cc2c1	-	-	-	74.3!	-	-	+
CCCCSc1cnn(-c2ccccc2)c(=O)c1SCCCC	-	-	-	-	-	-	.
Cc1ccc(N(C(=O)Cc2c[nH]c3ccccc23)C(C(=O)NC2CCCCC2)c2cccnc2)cc1 (configuration not stated)	.	.	-	-	.	.	.
CCn1c(O)c(N=NC(=O)c2ccc(CSc3nncn3C)cc2)c2ccccc21	-	-	-	-	-	-	.
COc1cc(NC(=O)CC23CC4CC(CC(C4)C2)C3)ccc1NC(=O)c1ccco1	.	.	-	-	.	.	.
CCOc1ccccc1Cn1c(=O)oc2ccc(C)cc21	-	-	-	76.7	-	-	+
Nc1nc(Cc2ccccc2)nc(Cc2ccccc2)c1-c1ccccc1	.	.	-	66.6	.	.	-
COc1ccc2ccc(=O)oc2c1CC=C(C)C	-	-	-	66.8!	-	-	+
CCOC(=O)c1cc2c(ccn2C)n1CC(=O)N(Cc1ccccc1)c1ccccc1	-	-	-	-	-	-	.
Cc1occc1-c1nn(C2CCN(C(=O)C3CC3)CC2)c(=O)o1	.	.	-	-	.	.	.
CC(C)Sc1nc2sc3c(c2c2nnc(SCC(=O)NCc4ccco4)n12)CCCC3	-	-	-	-	-	-	-
CS(=O)(=O)c1cncnc1C1CCCN(C(=O)c2ccc3c(c2)OCCO3)C1 (configuration not stated)	.	.	.	-	.	.	.
O=C(CN1CCCCCC1)Nc1ccccc1Oc1ccccc1	-	-	-	70	-	.	+
CCC(C)(C)n1nnnc1C(c1cc2cc(C)ccc2[nH]c1=O)N1CCSCC1 (configuration not stated)	.	.	-	-	.	.	.
COC(=O)c1c(NC(=O)Cc2cccs2)sc2c1CCCC2	-	-	-	-	-	-	-
COC(=O)C[C@@H]1C2(C)C(=O)[C@@H](CC3C2CC[C@]2(C)C3CC(=O)O[C@H]2c2ccoc2)[C@H](OC(C)=O)C1(C)C (some centres not stated)	.	.	-	-	.	.	.
CC(C)(C)OC(=O)N1CCC(c2c(C(=O)O)cnn2-c2ccc(Cl)cc2)CC1	-	-	-	-	-	-	.
CN(C)c1ccc(NC(=S)Nc2ccccn2)cc1	.	.	-	-	.	.	.
C#CCOc1ccc(C2C(C#N)=C(N)OC3=C2C(=O)CCC3)cc1 (configuration not stated)	.	.	-	-	.	.	.
CCC(=O)Nc1nnc(CCS(=O)(=O)c2ccc(C)cc2)s1	.	.	-	-	.	.	.
CC(Sc1cnc2ccccc2n1)C(=O)O (configuration not stated)	-	-	-	68	-	-	-

Assay outcomes: PubChem, several laboratories
